Results: ChEMBL document CHEMBL3244187, “Structure--activity relationships in cephalosporins prepared from penicillins. 2. Analogues of cephalexin substituted in the 3-methyl group” (J Med Chem, 1977)
≈ marks a conversion by molar mass, not a printed value. Calls of active or inactive are those of the source. No cut-off for these calls is given here.

Legend:
Staphylococcus aureus [1] = test: Antibacterial activity against beta-lactamase producing benzylpenicillin-resistant Staphylococcus aureus Russell after 18 hrs by serial dilution method; type: functional
Method in brief: (§1)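 MICs by serial dilution on nutrient agar. Inoculum 0.001 mL of undiluted overnight broth culture. Plates incubated 18 h at 37 °C before reading. The S. aureus Russell strain produces β-lactamase and resists benzylpenicillin.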

Escherichia coli = test: Antibacterial activity against Escherichia coli after 18 hrs by serial dilution method; type: functional
Method in brief: (§2)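 MICs by serial dilution on nutrient agar. Inoculum 0.001 mL of undiluted overnight broth culture. Plates incubated at 37 °C for 18 h before reading.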

Salmonella typhi = test: Antibacterial activity against Salmonella typhi after 18 hrs by serial dilution method; type: functional, Salmonella enterica subsp. enterica serovar Typhi; conditions: Salmonella enterica; method in brief: as §1
Shigella sonnei = test: Antibacterial activity against Shigella sonnei after 18 hrs by serial dilution method; type: functional; method in brief: as §2
Klebsiella aerogenes = test: Antibacterial activity against Klebsiella aerogenes after 18 hrs by serial dilution method; type: functional; method in brief: as §2
Proteus mirabilis = test: Antibacterial activity against Proteus mirabilis after 18 hrs by serial dilution method; type: functional; method in brief: as §2
[2] = Drug level in mouse blood at 50 mg/kg, po after 10 mins by microbiological assay; type: ADME, organism-based; design: dose 50 mg/kg, route oral; conditions: read-out: Drug uptake
Method in brief: (§3)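 Mice given a single 50 mg/kg dose by the route in the line. Groups of five killed at each time point and blood taken from the cut axilla, heparinized and stored at 4 °C. Blood assayed the same day by large-plate microbiological assay with Sarcina lutea NCTC 8340, overnight at 30 °C. Standards made in mouse blood, with pH 7.2 phosphate-buffered saline as diluent.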

[3] = Drug level in mouse blood at 50 mg/kg, po after 20 mins by microbiological assay; type: ADME, organism-based; design: dose 50 mg/kg, route oral; conditions: read-out: Drug uptake; method in brief: as §3
[4] = Drug level in mouse blood at 50 mg/kg, po after 30 mins by microbiological assay; type: ADME, organism-based; design: dose 50 mg/kg, route oral; conditions: read-out: Drug uptake; method in brief: as §3
[5] = Drug level in mouse blood at 50 mg/kg, po after 1 hr by microbiological assay; type: ADME, organism-based; design: dose 50 mg/kg, route oral; conditions: read-out: Drug uptake; method in brief: as §3
[6] = Drug level in mouse blood at 50 mg/kg, po after 2 hrs by microbiological assay; type: ADME, organism-based; design: dose 50 mg/kg, route oral; conditions: read-out: Drug uptake; method in brief: as §3
[7] = Drug level in mouse blood at 50 mg/kg, po after 4 hrs by microbiological assay; type: ADME, organism-based; design: dose 50 mg/kg, route oral; conditions: read-out: Drug uptake; method in brief: as §3
[8] = Drug level in mouse blood at 50 mg/kg, sc after 10 mins by microbiological assay; type: ADME, organism-based; design: dose 50 mg/kg, route subcutaneous; conditions: read-out: Drug uptake; method in brief: as §3
[9] = Drug level in mouse blood at 50 mg/kg, sc after 20 mins by microbiological assay; type: ADME, organism-based; design: dose 50 mg/kg, route subcutaneous; conditions: read-out: Drug uptake; method in brief: as §3
[10] = Drug level in mouse blood at 50 mg/kg, sc after 30 mins by microbiological assay; type: ADME, organism-based; design: dose 50 mg/kg, route subcutaneous; conditions: read-out: Drug uptake; method in brief: as §3
[11] = Drug level in mouse blood at 50 mg/kg, sc after 1 hr by microbiological assay; type: ADME, organism-based; design: dose 50 mg/kg, route subcutaneous; conditions: read-out: Drug uptake; method in brief: as §3
[12] = Drug level in mouse blood at 50 mg/kg, sc after 2 hrs by microbiological assay; type: ADME, organism-based; design: dose 50 mg/kg, route subcutaneous; conditions: read-out: Drug uptake; method in brief: as §3
[13] = Drug level in mouse blood at 50 mg/kg, sc after 4 hrs by microbiological assay; type: ADME, organism-based; design: dose 50 mg/kg, route subcutaneous; conditions: read-out: Drug uptake; method in brief: as §3
Staphylococcus aureus [14] = test: Antibacterial activity against Staphylococcus aureus Oxford after 18 hrs by serial dilution method; type: functional; method in brief: as §2
[15] = Drug level in mouse blood at 50 mg/kg, iv after 10 mins by microbiological assay; type: ADME, organism-based; design: dose 50 mg/kg, route intravenous; conditions: read-out: Drug uptake; method in brief: as §3
[16] = Drug level in mouse blood at 50 mg/kg, iv after 20 mins by microbiological assay; type: ADME, organism-based; design: dose 50 mg/kg, route intravenous; conditions: read-out: Drug uptake; method in brief: as §3
[17] = Drug level in mouse blood at 50 mg/kg, iv after 30 mins by microbiological assay; type: ADME, organism-based; design: dose 50 mg/kg, route intravenous; conditions: read-out: Drug uptake; method in brief: as §3
[18] = Drug level in mouse blood at 50 mg/kg, iv after 1 hr by microbiological assay; type: ADME, organism-based; design: dose 50 mg/kg, route intravenous; conditions: read-out: Drug uptake; method in brief: as §3
[19] = Drug level in mouse blood at 50 mg/kg, iv after 2 hrs by microbiological assay; type: ADME, organism-based; design: dose 50 mg/kg, route intravenous; conditions: read-out: Drug uptake; method in brief: as §3
[20] = Drug level in mouse blood at 50 mg/kg, iv after 4 hrs by microbiological assay; type: ADME, organism-based; design: dose 50 mg/kg, route intravenous; conditions: read-out: Drug uptake; method in brief: as §3
[21] = Drug metabolism in mouse assessed as metabolite level in urine by Sarcina lutea antibacterial assay; type: ADME
Method in brief: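 Urine from dosed mice run on paper strip chromatography in butanol-ethanol-water (4:1:5). Active zones located on agar plates seeded with Sarcina lutea.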

Pseudomonas aeruginosa = test: Antibacterial activity against cephalosporin-resistant Pseudomonas aeruginosa after 18 hrs by serial dilution method; type: functional, organism-based; method in brief: as §1
Morganella morganii = test: Antibacterial activity against cephalosporin-resistant Proteus morganii after 18 hrs by serial dilution method; type: functional, organism-based; method in brief: as §1
Enterobacter cloacae = test: Antibacterial activity against cephalosporin-resistant Enterobacter cloacae after 18 hrs by serial dilution method; type: functional, organism-based; method in brief: as §1

Structure (SMILES) | MIC (Staphylococcus aureus [1]) [mg/L] | MIC (Escherichia coli) [mg/L] | MIC (Salmonella typhi) [mg/L] | MIC (Shigella sonnei) [mg/L] | MIC (Klebsiella aerogenes) [mg/L] | MIC (Proteus mirabilis) [mg/L] | concentration at 10 min [2] [µg/mL] | concentration at 20 min [3] [µg/mL] | concentration at 0.5 h [4] [µg/mL] | concentration at 1 h [5] [µg/mL] | concentration at 2 h [6] [µg/mL] | concentration at 4 h [7] [µg/mL] | concentration at 10 min [8] [µg/mL] | concentration at 20 min [9] [µg/mL] | concentration at 0.5 h [10] [µg/mL] | concentration at 1 h [11] [µg/mL] | concentration at 2 h [12] [µg/mL] | concentration at 4 h [13] [µg/mL] | MIC (Staphylococcus aureus [14]) [mg/L] | concentration at 10 min [15] [µg/mL] | also measured
N[C@@H](C(=O)N[C@@H]1C(=O)N2C(C(=O)O)=C(Cc3cncc(C(=O)O)c3)CS[C@H]12)c1ccccc1 | 12.5 (≈ 26.7 µM) | 12.5 (≈ 26.7 µM) | 2.5 (≈ 5.34 µM) | 12.5 (≈ 26.7 µM) | 1.25 (≈ 2.67 µM) | 1.25 (≈ 2.67 µM) | 0.55 | 0.85 | 1.7 | 1.5 | 0.6 | < 0.4 | 70.4 | 54 | 35.8 | 12.2 | 2 | < 0.4 | 1.25 (≈ 2.67 µM) | – | –
CC(=O)OCC1=C(C(=O)O)N2C(=O)[C@@H](NC(=O)[C@H](N)c3ccccc3)[C@H]2SC1 [CEPHALOGLYCIN] | 2.5 (≈ 6.17 µM) | 5 (≈ 12.3 µM) | 1.25 (≈ 3.08 µM) | 2.5 (≈ 6.17 µM) | 5 (≈ 12.3 µM) | 5 (≈ 12.3 µM) | 1.7 | 2.6 | 2 | 0.6 | 0.7 | 0.07 | 37.1 | 30.2 | 21.7 | 3.1 | 0.2 | < 0.1 | 1.25 (≈ 3.08 µM) | 62.4 | concentration at 20 min [16]: 40.2 µg/mL; concentration at 0.5 h [17]: 11 µg/mL; concentration at 1 h [18]: 1.5 µg/mL; concentration at 2 h [19]: < 0.1 µg/mL; concentration at 4 h [20]: < 0.1 µg/mL
O=C(Cc1cccs1)N[C@@H]1C(=O)N2C(C(=O)[O-])=C(C[n+]3ccccc3)CS[C@H]12 [CEPHALORIDINE] | – | – | – | – | – | – | – | – | – | – | – | – | 32.8 | 24.4 | 18.5 | 5.6 | 0.71 | < 0.2 | – | 48.8 | concentration at 20 min [16]: 23.2 µg/mL; concentration at 0.5 h [17]: 14.3 µg/mL; concentration at 1 h [18]: 2.9 µg/mL; concentration at 2 h [19]: 0.32 µg/mL; concentration at 4 h [20]: < 0.05 µg/mL
CC(=O)OCCC1=C(C(=O)O)N2C(=O)[C@@H](NC(=O)[C@H](N)c3ccccc3)[C@H]2SC1 | 10 (≈ 23.8 µM) | > 50 | 25 (≈ 59.6 µM) | 50 (≈ 119 µM) | 25 (≈ 59.6 µM) | > 50 | – | – | – | – | – | – | – | – | – | – | – | – | 0.5 (≈ 1.19 µM) | – | –
N[C@@H](C(=O)N[C@@H]1C(=O)N2C(C(=O)O)=C(CC3CCCCO3)CS[C@H]12)c1ccccc1 (stereo partly drawn) | 5 (≈ 11.6 µM) | > 50 | 25 (≈ 57.9 µM) | 25 (≈ 57.9 µM) | 10 (≈ 23.2 µM) | > 50 | – | – | – | – | – | – | – | – | – | – | – | – | 5 (≈ 11.6 µM) | – | –
N[C@@H](C(=O)N[C@@H]1C(=O)N2C(C(=O)O)=C(Cc3ccccc3C(=O)O)CS[C@H]12)c1ccccc1 | 12.5 (≈ 26.7 µM) | – | 50 (≈ 107 µM) | 12.5 (≈ 26.7 µM) | – | – | 1.1 | 1.4 | 2.4 | 3.2 | 2.8 | 3.2 | 63.2 | 66 | 58 | 49.2 | 40.6 | 31.2 | – | 102 | concentration at 20 min [16]: 83.6 µg/mL; concentration at 0.5 h [17]: 75.4 µg/mL; concentration at 1 h [18]: 64.4 µg/mL; concentration at 2 h [19]: 29.1 µg/mL; concentration at 4 h [20]: 18.1 µg/mL
N[C@@H](C(=O)N[C@@H]1C(=O)N2C(C(=O)O)=C(Cc3cccc(C(=O)O)c3)CS[C@H]12)c1ccccc1 | – | – | – | 25 (≈ 53.5 µM) | – | – | 0.87 | 1.05 | 1.8 | 1.7 | 1.6 | 0.55 | 84.2 | 64.2 | 49.6 | 26.2 | 13.7 | 1.6 | – | – | Drug metabolism [21]: metabolite_notdetected; Activity (Pseudomonas aeruginosa): inactive; Activity (Morganella morganii): inactive; Activity (Enterobacter cloacae): inactive
